Screening data (PubChem BioAssay)
This is a sample that favours compounds with a hit; in the whole collection about 2.6% have one here.
ARFGAP1 inh: inhibitors of rat ARFGAP1. Q62848. Arfgap1-stimulated ARF1 GTP hydrolysis, GDP FP detection. inhibition, % at 16.5 µM. 360,000 tested, 0.26% active. AID 651572;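 active means inhibition above a per-plate limit, mean inhibition of low control wells plus 3 SD, cut at about 25% in these data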;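 further: 0% = DMSO wells with enzyme and 100% = wells lacking Arfgap1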
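Assay system: Rat Arfgap1 GAP domain (His6, aa 1-136), purified enzyme | Buffer or medium: HEPES 25 mM pH 7.5, NaCl 150 mM, MgCl2, DTT | Schedule: GTP hydrolysis reaction 2 h at 25 °C | Signal: FP of antibody-bound GDP Alexa 633 tracer, ex 620/em 688 nm | Measure: Percent inhibition of Arfgap1-stimulated GTP hydrolysis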
esBAF inh: SWI/SNF esBAF complex inhibition | AID 602393 | mouse ES cells, Bmi1-luciferase knock-in reporter, 24 h; 100% = twice the neutral-well signal | 350,000 tested, 2% active | reporter increase, % at 12.5 µM; in the data active means activation above about 40%;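 further: 0% = median of the plate's neutral control wells and 100% = double that signal; a rise in the Bmi1 reporter signal indicates esBAF inhibition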
SMARCA2 act: increases SMARCA2 function in MMTV reporter cells | 370,000 tested, 1% active | activation, % at 9.1 µM | MG213 cells, MMTV-luciferase reporter, dexamethasone, overnight; in the data active means activation above about 7.8%;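 further: 0% = vehicle wells and 100% = reference activator wells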
ASAP1 inh: inhibitors of human ASAP1 ArfGAP activity | Q9ULH1 | ASAP1-stimulated ARF1 GTP hydrolysis, GDP FP detection | inhibition, % at 16.5 µM | 360,000 tested, 0.19% active | AID 624377; in the data active means inhibition above about 25%;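 further: 0% = vehicle with enzyme and substrate and 100% = no enzyme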
Target sequence (Q9ULH1 325-724 limits assumed): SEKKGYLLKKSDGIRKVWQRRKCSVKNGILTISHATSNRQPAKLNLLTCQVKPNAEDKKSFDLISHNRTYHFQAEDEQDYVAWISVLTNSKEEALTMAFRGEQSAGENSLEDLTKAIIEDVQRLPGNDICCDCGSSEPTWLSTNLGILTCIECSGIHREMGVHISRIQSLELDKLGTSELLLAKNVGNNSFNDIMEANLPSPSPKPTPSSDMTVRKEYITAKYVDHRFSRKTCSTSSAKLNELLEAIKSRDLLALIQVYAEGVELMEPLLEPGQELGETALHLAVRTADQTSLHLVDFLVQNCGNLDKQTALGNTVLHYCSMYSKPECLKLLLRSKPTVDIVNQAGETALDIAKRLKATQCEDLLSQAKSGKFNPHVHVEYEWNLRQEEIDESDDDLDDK
Starred values were filed as active, the others as inactive; nt = not tested or not shown.

SMILES	ARFGAP1 inh	esBAF inh	SMARCA2 act	ASAP1 inh
CCOC(=O)C1(Cc2ccccc2)CCCN(C(=O)c2cnn(CC)c2)C1 (stereo not drawn)	-1.9	65.2*	3.8	12.2
CCC(=O)Nc1ccc(-c2ccc(N3CCC(C)CC3)nn2)cc1	nt	48.4*	nt	nt
O=C(C[C@H]1C[C@H]2c3cc(NC(=O)C4CCC4)ccc3O[C@H]2[C@H](CO)O1)NCC(F)(F)F	nt	-6.3	nt	nt
COc1ccc2cc(CCNC(=O)c3cccs3)c(=O)[nH]c2c1	6.2	72.0*	1.9	-9.4
O=C(CC1CC1)Nc1ccc2c(c1)[C@@H]1C[C@H](CC(=O)NC3CCCC3)O[C@H](CO)[C@@H]1O2	nt	-8.2	nt	nt
Cc1cccc(NC(=O)c2sc3nc(-c4ccc(F)cc4)cn3c2C)n1	4.4	20.2	-0.2	0.8
Cc1ccc(-c2nc(NC(=O)CSc3nnnn3-c3ccccc3)ns2)cc1	-2.8	83.5*	0.1	-1.4
CO[C@H]1CN(C)C(=O)c2cc(NC(=O)C3CC3)ccc2OC[C@@H](C)N(C(=O)c2ccccc2)C[C@H]1C	nt	-0.1	nt	nt
Nc1cc2c(cc1Cl)-c1ccc(Cl)cc1C2	1.6	58.9*	0.0	-4.6
Cc1ccc(C(=O)Nc2cccc(-c3ccc(N4CCOCC4)nn3)c2)cc1[N+](=O)[O-]	6.2	41.4*	5.9	2.8
Cc1noc(C)c1NC(=O)N(C)C[C@H]1OCc2ccccc2-c2ccccc2C(=O)N([C@@H](C)CO)C[C@@H]1C	nt	0.5	nt	nt
Cc1cc(C)n(-c2nc3ccccc3c(=O)n2OCC(=O)OCc2ccccc2)n1	15.7	48.4*	0.8	-7.7
COc1ccc(COc2ccc3ccc(=O)oc3c2)cc1	4.5	55.8*	0.7	1.2
C[C@@H]1CN([C@H](C)CO)C(=O)Cc2cc(NC(=O)CCN3CCOCC3)ccc2O[C@H]1CN(C)C(=O)NC1CCCCC1	nt	2.0	nt	nt
CCc1cccc(NC(=O)Nc2ccc3c(c2)OCO3)c1	3.0	25.3	-2.2	11.0
CC1CCc2onc(C(=O)O)c2C1 (stereo not drawn)	2.9	-9.9	-0.6	5.2
O=C(NCC1CC1)[C@H]1[C@H](CO)[C@H]2Cn3c(ccc(-c4ccccc4F)c3=O)[C@@H]1N2Cc1ccccc1	nt	0.5	nt	nt
CCc1ccc2nc(/N=C(\N)NC(=O)c3ccccc3)nc(C)c2c1	2.0	43.5	7.9*	0.6
O=C(Cc1ccc(Br)cc1)c1ccc(O)cc1O	-7.6	59.6*	3.7	3.0
Cc1c(N)cccc1-n1cnnn1	-5.0	nt	0.7	-14.9
CCOC(=O)N1CCN(c2ccc(C(F)(F)F)cn2)CC1	6.8	0.1	7.9*	-3.5
Cc1ccc(C(=O)Nc2ccc3c(c2)OCO3)cc1S(=O)(=O)N1CCCC1	-20.1	79.2*	0.1	-8.6
N#C[C@@H]1N[C@@H](CO)[C@H]1c1ccc(C#CC2CCCCC2)cc1	nt	-0.7	nt	nt
C[C@H](CO)N1C[C@H](C)[C@@H](CN(C)Cc2ccccc2)Oc2ccc(NC(=O)Cn3cnnn3)cc2CC1=O	nt	-1.7	nt	nt
C[C@@H]1CN([C@H](C)CO)S(=O)(=O)c2ccc(C#C[C@@H](C)O)cc2O[C@H]1CN(C)C(=O)C1CC1	nt	-2.3	nt	nt
SMILES	ARFGAP1 inh	esBAF inh	SMARCA2 act	ASAP1 inh
COCCN(C(=O)c1ccco1)c1nc(-c2ccccc2)cs1	8.0	34.6	4.1	8.2
CC(=O)Nc1ccc(S(=O)(=O)N2CCN(c3nc(NC4CCCC4)c4ccccc4n3)CC2)cc1	39.4*	-7.6	3.0	17.6
NNC(=O)c1ccc(Cn2cc(Cl)cn2)cc1	-5.4	-2.8	0.5	9.3
O=C(CSCc1c(F)cccc1F)Nc1ccccc1	-4.7	51.4*	6.9	-2.4
C[C@@H]1CN([C@@H](C)CO)S(=O)(=O)c2ccc(-c3cncnc3)cc2O[C@@H]1CN(C)Cc1ccncc1	nt	2.0	nt	nt
CCc1cc(-c2ccc3c(c2)COc2c4ccccc4nn2-3)on1	-1.8	3.0	2.8	1.4
Cc1ccc(Cl)cc1NC(=O)CC1NC2CCCCC2NC1=O (stereo not drawn)	-3.2	1.8	-0.1	-1.9
COc1cc(N2Cc3ccccc3C2)ccc1C=O	7.0	51.2*	5.8	-3.5
COc1cccc(C2=CC(c3cccc(OC)c3OC(F)F)n3nnnc3N2)c1 (stereo not drawn)	-3.9	9.9	-0.1	1.3
